What was measured:
Conditions in all cases: stereoisomer not certain
UniProt Q8VGX8 = molecular target: T1, UniProt Q8VGX8
T1 sequence (whole entry): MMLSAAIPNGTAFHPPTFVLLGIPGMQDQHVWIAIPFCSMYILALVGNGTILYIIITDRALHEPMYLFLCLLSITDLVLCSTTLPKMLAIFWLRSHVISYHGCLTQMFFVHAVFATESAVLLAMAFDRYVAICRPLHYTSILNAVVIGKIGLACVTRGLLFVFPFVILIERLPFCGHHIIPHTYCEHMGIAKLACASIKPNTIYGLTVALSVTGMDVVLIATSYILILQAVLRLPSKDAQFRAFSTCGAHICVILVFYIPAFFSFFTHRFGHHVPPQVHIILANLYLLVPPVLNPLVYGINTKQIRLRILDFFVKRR
In short: (§1)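 Each receptor–molecule pair is labelled responsive or non-responsive (inactive) according to whether the original authors judged the measured signal statistically different from baseline. The data were taken from the main text and supplementary material of published papers and checked for typos and inconsistencies. Assay methods differed by source, with transient luciferase assays in mammalian cell lines being common.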

UniProt Q8VGY6 = molecular target: T2, UniProt Q8VGY6
T2 sequence (whole entry): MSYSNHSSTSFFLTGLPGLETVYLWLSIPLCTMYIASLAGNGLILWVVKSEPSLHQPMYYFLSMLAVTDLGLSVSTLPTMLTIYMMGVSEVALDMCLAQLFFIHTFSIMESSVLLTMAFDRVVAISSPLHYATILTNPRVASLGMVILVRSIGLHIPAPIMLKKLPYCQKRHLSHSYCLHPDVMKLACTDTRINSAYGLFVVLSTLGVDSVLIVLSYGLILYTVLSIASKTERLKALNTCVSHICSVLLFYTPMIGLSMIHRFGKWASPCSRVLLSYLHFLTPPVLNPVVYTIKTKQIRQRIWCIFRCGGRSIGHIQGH
In short: as §1

UniProt Q8VGZ2 = molecular target: T3, UniProt Q8VGZ2
T3 sequence (whole entry): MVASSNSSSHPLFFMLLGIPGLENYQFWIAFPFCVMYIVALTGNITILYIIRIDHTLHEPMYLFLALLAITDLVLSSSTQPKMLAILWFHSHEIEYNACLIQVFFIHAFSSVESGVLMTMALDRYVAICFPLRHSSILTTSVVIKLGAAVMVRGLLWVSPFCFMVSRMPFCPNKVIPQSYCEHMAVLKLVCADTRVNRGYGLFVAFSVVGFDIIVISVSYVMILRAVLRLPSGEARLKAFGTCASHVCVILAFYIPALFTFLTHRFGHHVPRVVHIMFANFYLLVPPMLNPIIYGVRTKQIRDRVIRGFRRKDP
In short: as §1

UniProt Q8VGZ7 = molecular target: T4, UniProt Q8VGZ7
T4 sequence (whole entry): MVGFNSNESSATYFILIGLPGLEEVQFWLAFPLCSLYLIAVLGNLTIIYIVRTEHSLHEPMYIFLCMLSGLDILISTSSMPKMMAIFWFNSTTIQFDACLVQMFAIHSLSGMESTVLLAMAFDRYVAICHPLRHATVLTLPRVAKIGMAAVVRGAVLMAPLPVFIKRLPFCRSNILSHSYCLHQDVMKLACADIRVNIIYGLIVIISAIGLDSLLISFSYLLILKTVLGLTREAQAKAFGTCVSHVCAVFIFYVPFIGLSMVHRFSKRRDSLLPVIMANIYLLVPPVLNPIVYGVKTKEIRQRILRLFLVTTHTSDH
In short: as §1

UniProt Q8VH10 = molecular target: T5, UniProt Q8VH10
T5 sequence (whole entry): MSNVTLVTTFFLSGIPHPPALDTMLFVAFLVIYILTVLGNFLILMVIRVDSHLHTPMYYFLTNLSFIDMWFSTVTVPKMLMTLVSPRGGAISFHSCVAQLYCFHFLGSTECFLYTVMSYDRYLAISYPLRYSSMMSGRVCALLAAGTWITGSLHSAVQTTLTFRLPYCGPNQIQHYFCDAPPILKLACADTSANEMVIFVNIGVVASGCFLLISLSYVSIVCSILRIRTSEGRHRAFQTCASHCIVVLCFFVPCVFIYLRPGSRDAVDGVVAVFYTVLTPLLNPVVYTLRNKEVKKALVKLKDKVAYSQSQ
In short: as §1

UniProt Q8VH18 = molecular target: T6, UniProt Q8VH18
T6 sequence (whole entry): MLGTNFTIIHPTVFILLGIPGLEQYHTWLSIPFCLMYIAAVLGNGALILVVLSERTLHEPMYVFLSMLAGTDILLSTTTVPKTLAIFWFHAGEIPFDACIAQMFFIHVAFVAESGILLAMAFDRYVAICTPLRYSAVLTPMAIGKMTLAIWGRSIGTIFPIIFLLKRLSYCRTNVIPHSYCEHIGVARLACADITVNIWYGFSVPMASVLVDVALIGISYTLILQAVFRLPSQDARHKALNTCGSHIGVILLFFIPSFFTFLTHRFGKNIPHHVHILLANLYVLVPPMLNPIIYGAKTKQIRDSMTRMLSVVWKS
In short: as §1

UniProt Q8VH20 = molecular target: T7, UniProt Q8VH20
T7 sequence (whole entry): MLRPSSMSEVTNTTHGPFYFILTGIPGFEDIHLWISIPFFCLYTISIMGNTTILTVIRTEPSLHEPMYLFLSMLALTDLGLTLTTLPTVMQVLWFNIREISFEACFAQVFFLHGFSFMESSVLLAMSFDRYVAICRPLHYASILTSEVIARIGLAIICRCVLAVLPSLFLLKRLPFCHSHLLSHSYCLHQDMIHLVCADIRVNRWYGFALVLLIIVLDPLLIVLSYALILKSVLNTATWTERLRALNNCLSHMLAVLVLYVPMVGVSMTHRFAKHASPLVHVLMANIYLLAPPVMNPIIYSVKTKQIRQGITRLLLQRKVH
In short: as §1

UniProt Q9EPN9 = molecular target: T8, UniProt Q9EPN9
T8 sequence (whole entry): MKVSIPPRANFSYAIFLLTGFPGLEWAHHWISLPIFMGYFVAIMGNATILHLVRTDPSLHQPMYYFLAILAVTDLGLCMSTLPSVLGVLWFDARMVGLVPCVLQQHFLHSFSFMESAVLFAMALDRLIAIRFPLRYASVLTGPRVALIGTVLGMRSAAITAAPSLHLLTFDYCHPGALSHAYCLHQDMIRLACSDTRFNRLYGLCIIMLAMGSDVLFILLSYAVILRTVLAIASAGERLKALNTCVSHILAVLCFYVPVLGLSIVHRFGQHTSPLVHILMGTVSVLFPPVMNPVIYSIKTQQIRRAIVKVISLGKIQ
In short: as §1

UniProt Q9R0K2 = molecular target: UniProt Q9R0K2
In short: as §1

UniProt Q9WU86 = molecular target: T9, UniProt Q9WU86
T9 sequence (whole entry): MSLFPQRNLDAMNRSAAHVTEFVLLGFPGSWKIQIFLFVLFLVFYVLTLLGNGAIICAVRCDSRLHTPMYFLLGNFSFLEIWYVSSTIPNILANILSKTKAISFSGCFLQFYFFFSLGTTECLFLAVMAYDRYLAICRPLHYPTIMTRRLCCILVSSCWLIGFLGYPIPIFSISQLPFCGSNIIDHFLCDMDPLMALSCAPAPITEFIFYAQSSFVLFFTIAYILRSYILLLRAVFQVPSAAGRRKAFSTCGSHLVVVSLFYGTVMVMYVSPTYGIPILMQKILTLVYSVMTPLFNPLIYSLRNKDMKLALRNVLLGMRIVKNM
In short: as §1

UniProt Q9WU94 = molecular target: T10, UniProt Q9WU94
T10 sequence (whole entry): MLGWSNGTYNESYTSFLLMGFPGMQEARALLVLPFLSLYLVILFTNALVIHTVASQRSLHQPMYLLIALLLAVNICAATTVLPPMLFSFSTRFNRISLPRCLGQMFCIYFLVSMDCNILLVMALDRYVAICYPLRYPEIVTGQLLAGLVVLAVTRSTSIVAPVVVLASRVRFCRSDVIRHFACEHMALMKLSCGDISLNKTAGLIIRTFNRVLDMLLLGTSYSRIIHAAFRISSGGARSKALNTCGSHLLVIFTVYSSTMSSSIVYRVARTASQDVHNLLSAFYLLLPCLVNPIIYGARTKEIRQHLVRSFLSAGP
In short: as §1

UniProt Q8VH16 = molecular target: T11, UniProt Q8VH16
T11 sequence (whole entry): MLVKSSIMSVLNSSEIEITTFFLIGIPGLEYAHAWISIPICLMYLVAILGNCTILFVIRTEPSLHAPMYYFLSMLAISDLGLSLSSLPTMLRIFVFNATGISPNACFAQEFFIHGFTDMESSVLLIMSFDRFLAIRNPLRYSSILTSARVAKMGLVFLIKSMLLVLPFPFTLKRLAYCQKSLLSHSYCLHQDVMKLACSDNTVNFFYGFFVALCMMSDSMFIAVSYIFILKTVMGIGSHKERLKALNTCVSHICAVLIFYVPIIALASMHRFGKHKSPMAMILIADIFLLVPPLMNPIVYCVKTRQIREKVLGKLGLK
In short: as §1

UniProt Q8VH21 = molecular target: T12, UniProt Q8VH21
T12 sequence (whole entry): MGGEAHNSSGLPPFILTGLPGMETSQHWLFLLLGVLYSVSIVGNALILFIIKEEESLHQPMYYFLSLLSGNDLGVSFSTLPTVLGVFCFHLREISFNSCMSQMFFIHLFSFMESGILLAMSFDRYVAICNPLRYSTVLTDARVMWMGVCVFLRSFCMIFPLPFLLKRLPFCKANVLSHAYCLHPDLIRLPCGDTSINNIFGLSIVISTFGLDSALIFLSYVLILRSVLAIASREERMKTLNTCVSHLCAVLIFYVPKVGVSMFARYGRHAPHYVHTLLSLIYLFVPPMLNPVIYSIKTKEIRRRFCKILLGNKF
In short: as §1

UniProt Q924H8 = molecular target: T13, UniProt Q924H8
T13 sequence (whole entry): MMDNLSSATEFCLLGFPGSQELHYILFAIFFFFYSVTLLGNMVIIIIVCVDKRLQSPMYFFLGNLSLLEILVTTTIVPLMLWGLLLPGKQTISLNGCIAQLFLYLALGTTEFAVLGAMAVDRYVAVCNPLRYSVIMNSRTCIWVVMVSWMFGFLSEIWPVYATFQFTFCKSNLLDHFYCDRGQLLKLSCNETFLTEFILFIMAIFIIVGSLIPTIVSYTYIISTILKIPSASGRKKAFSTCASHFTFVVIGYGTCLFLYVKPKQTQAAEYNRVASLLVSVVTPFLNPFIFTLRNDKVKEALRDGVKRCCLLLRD
In short: as §1

Measured: odorant receptor agonist call;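 further: active if original authors judged signal statistically different from baseline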

Sequence of UniProt Q9R0K2 (Q9R0K2 as listed by the source): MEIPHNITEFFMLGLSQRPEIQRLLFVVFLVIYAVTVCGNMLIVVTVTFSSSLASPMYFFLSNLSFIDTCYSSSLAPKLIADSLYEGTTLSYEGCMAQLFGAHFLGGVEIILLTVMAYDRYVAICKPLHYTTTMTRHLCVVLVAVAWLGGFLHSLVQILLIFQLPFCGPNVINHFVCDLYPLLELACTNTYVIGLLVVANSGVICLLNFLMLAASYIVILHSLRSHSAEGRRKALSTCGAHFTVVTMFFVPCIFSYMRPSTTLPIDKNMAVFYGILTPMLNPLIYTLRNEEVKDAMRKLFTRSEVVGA

CCCC(C)=O
inactive: UniProt Q8VGX8 | UniProt Q8VGY6 | UniProt Q8VGZ2 | UniProt Q8VGZ7 | UniProt Q8VH10 | UniProt Q8VH18 | UniProt Q8VH20 | UniProt Q9EPN9 | UniProt Q9R0K2 | UniProt Q9WU86 | UniProt Q9WU94

C=C(C)C1CCC(C)C(=O)C1 (centres undefined)
inactive: UniProt Q8VGX8 | UniProt Q8VGY6 | UniProt Q8VGZ2 | UniProt Q8VGZ7 | UniProt Q8VH10 | UniProt Q8VH16 | UniProt Q8VH20 | UniProt Q8VH21 | UniProt Q924H8 | UniProt Q9EPN9 | UniProt Q9R0K2 | UniProt Q9WU86

C=CC(=C)CCC=C(C)CCC=C(C)C
inactive: UniProt Q8VGZ2 | UniProt Q8VGZ7 | UniProt Q8VH16 | UniProt Q8VH20 | UniProt Q8VH21 | UniProt Q924H8

Source: the M2OR odorant receptor database
